Test results as given in ChEMBL document CHEMBL3877249, “Novel 2-aryl-4-(4'-hydroxyphenyl)-5H-indeno[1,2-b]pyridines as potent DNA non-intercalative topoisomerase catalytic inhibitors” (Eur J Med Chem, 2017).
Structures can show the parent of a compound that is named as a salt.

Columns and labels:
[1] = Antiproliferative activity against human DU145 cells after 72 hrs by CCK8 assay; type: functional, cell-based; conditions: DU-145, 72 h
Summary of the method: (§1)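 Cells seeded at 2–4 × 10^4 per well, grown overnight in medium with 10% FBS at 37 °C and 5% CO2. After 4 h FBS starvation they were exposed to graded compound concentrations for 72 h. CCK-8 was added for a further 4 h and absorbance read at 450 nm. IC50 came from a four-parameter logistic fit.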

[2] = Antiproliferative activity against human HCT15 cells after 72 hrs by CCK8 assay; type: functional, cell-based; conditions: HCT-15, 72 h; summary of the method: as §1
[3] = Antiproliferative activity against human HeLa cells after 72 hrs by CCK8 assay; type: functional, cell-based; summary of the method: as §1
Homo sapiens = organism: Homo sapiens; test: Inhibition of DNA topoisomerase catalytic activity in human T47D nuclear extract at 50 uM using supercoiled pBR322 DNA as substrate after 24 hrs by ethidium bromide staining based agarose gel electrophoresis relative to control
Summary of the method: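 T47D cells at 5 × 10^5 per 60 mm dish were grown to 80% confluence, washed with FBS-free medium and treated 24 h. Nuclear extracts were prepared in HEPES/MgCl2/KCl/DTT/NP40 buffer, then extracted with NaCl buffer. The amount of extract that fully relaxes 100 ng pBR322 at 37 °C in 20 min was set as the unit. Products were run on agarose in TAE and stained with ethidium bromide (0.5 µg/mL).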

[4] = Antiproliferative activity against HFL1 cells after 72 hrs by CCK8 assay; type: cell-based; conditions: Homo sapiens, HFL1, 72 h; summary of the method: as §1
[5] = Antiproliferative activity against HEK293 cells after 72 hrs by CCK8 assay; type: cell-based; conditions: Homo sapiens, HEK293, 72 h; summary of the method: as §1
[6] = target: DNA topoisomerase 2-alpha (Homo sapiens) (UniProt P11388); test: Inhibition of human DNA topoisomerase-2alpha at 100 uM using supercoiled pBR322 DNA as substrate after 30 mins by ethidium bromide staining based agarose gel electrophoresis relative to control
DNA topoisomerase 2-alpha (Homo sapiens), sequence (P11388 whole entry): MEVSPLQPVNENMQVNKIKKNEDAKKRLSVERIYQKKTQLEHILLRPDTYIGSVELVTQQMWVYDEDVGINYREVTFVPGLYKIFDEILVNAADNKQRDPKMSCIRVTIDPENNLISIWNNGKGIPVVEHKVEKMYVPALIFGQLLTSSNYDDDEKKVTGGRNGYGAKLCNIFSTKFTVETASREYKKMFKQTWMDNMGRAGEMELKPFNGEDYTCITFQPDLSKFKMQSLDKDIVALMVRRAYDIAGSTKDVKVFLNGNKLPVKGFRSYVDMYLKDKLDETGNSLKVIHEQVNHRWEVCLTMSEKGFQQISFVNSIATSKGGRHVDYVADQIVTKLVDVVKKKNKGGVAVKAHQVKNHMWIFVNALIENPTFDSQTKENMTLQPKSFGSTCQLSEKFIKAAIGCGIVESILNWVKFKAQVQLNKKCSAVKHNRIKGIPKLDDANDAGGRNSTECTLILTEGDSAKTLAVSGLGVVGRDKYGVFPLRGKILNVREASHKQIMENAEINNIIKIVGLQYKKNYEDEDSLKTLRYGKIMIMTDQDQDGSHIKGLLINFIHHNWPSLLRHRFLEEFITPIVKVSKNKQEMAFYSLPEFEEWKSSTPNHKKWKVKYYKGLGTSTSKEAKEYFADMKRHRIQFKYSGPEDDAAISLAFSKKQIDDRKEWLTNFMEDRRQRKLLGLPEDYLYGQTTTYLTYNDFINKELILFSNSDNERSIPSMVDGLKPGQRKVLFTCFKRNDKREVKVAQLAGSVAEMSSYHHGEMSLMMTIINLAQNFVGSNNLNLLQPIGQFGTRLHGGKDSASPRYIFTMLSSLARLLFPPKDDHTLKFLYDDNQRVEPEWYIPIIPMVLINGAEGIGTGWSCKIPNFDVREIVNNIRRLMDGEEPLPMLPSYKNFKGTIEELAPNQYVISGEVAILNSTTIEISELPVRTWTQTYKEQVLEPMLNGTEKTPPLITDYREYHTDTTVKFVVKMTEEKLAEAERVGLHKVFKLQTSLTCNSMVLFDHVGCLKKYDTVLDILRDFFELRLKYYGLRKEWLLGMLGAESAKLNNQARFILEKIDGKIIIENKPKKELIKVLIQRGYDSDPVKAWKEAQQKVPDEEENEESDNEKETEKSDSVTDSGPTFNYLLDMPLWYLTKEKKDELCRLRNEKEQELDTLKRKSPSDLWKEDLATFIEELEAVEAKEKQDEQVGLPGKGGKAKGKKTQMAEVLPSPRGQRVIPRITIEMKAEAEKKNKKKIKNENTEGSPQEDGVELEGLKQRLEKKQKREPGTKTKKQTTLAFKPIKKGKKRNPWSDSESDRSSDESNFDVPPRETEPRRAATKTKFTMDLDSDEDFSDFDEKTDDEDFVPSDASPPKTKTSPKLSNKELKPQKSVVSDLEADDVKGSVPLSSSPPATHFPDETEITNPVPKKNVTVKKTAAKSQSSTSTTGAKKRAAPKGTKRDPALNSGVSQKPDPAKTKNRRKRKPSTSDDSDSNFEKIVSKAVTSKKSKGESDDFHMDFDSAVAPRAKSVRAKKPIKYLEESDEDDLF
Summary of the method: (§2)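 Human topo IIα, 1 unit set by full relaxation of pBR322, with 100 ng pBR322 for 30 min in 10 mM Tris-HCl pH 7.9, 50 mM NaCl, 5 mM MgCl2, 1 mM EDTA and BSA. Stop was with EDTA. Screening was at 100 µM, with retest at 20 µM if inhibition exceeded 30%. Gel was 1% agarose at 25 V for 4 h in TAE, stained with ethidium bromide. Mean ± S.D. from three experiments in triplicate.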

[7] = target: T1, DNA topoisomerase 1 (Homo sapiens) (UniProt P11387); test: Inhibition of human DNA topoisomerase-1 at 100 uM using supercoiled pBR322 DNA as substrate after 30 mins by ethidium bromide staining based agarose gel electrophoresis relative to control
T1 sequence (whole entry): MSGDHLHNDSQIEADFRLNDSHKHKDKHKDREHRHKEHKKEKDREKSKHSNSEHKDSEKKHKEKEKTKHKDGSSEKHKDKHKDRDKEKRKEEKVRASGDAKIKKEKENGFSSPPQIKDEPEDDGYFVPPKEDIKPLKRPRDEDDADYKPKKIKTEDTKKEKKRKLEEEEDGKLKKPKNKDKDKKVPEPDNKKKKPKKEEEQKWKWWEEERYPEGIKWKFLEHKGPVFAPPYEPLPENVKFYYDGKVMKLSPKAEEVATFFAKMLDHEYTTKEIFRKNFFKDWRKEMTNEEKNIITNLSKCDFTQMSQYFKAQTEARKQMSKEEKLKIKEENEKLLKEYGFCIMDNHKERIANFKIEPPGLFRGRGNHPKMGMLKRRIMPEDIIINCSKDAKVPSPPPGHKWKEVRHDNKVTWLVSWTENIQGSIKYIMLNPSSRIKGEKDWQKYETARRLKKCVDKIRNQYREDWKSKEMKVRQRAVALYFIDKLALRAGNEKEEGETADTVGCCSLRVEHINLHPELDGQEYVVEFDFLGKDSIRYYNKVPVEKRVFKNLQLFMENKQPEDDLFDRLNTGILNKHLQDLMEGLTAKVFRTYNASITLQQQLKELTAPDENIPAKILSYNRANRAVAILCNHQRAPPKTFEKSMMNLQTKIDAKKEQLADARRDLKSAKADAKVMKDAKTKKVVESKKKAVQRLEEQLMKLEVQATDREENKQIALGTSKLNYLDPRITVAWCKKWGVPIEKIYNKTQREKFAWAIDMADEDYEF
Summary of the method: (§3)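 Recombinant human topo I, 1 unit (the amount that fully relaxes supercoiled pBR322), with 100 ng pBR322 DNA at 37 °C for 30 min in 10 mM Tris-HCl pH 7.9, 150 mM NaCl, 0.1% BSA. Compounds were screened at 100 µM, and those above 30% inhibition were retested at 20 µM. Products ran on 1% agarose at 15 V for 7 h in TAE with ethidium bromide staining. Mean ± S.D. from three experiments in triplicate.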

[8] = target: T1, DNA topoisomerase 1 (Homo sapiens); test: Inhibition of human DNA topoisomerase-1 at 20 uM using supercoiled pBR322 DNA as substrate after 30 mins by ethidium bromide staining based agarose gel electrophoresis relative to control; summary of the method: as §3
[9] = Antiproliferative activity against human T47D cells after 72 hrs by CCK8 assay; type: functional, cell-based; summary of the method: as §1
[10] = target: T1, DNA topoisomerase 1 (Homo sapiens); test: Poison activity at human DNA topoisomerase-1 assessed as DNA intercalation by measuring DNA unwinding using pHOT1 DNA as substrate after 30 mins by ethidium bromide staining based agarose gel electrophoresis
[11] = target: DNA topoisomerase 2-alpha (Homo sapiens) (UniProt P11388); test: Inhibition of human DNA topoisomerase-2alpha at 20 uM using supercoiled pBR322 DNA as substrate after 30 mins by ethidium bromide staining based agarose gel electrophoresis relative to control; summary of the method: as §2

Row | Structure (SMILES) | inhibition (Homo sapiens) [%] | inhibition [6] [%] | inhibition [7] [%] | inhibition [8] [%] | inhibition [11] [%] | IC50 [1] [µM] | IC50 [2] [µM] | IC50 [3] [µM] | IC50 [4] [µM] | IC50 [5] [µM] | IC50 [9] [µM] | Activity [10]
1 | COc1cc([C@@H]2c3cc4c(cc3[C@@H](O[C@@H]3O[C@@H]5CO[C@@H](C)O[C@H]5[C@H](O)[C@H]3O)[C@H]3COC(=O)[C@H]23)OCO4)cc(OC)c1O [ETOPOSIDE] | 61.1 | – | – | – | – | 0.02 to 13.1 | 1.1 to 2.82 | 0.18 to 1.4 | 87.6 | 1.74 | – | –
2 | c1ccc(-c2cc(-c3cccs3)nc3c2Cc2ccccc2-3)cc1 | – | 5.8 | 56 | 0 | – | > 50 | > 50 | > 50 | – | – | – | –
3 | c1ccc(-c2cc(-c3ccncc3)nc3c2Cc2ccccc2-3)cc1 | – | 2.3 | 0 | – | – | > 50 | 16.4 | > 50 | – | – | > 50 | –
4 | c1ccc(-c2cc(-c3ccsc3)nc3c2Cc2ccccc2-3)cc1 | – | 0.5 | 72.5 | 0 | – | > 50 | > 50 | > 50 | – | – | – | –
5 | COc1cc(NS(C)(=O)=O)ccc1Nc1c2ccccc2nc2ccccc12 | – | – | – | – | – | – | – | – | – | – | – | Dose-dependent effect
6 | Oc1ccccc1-c1cc(-c2cccnc2)nc2c1Cc1ccccc1-2 | – | 65.5 | 0 | – | 10.5 | 7.46 | 3.52 | 7.8 | – | – | 5.15 | –
7 | c1ccc(-c2cc(-c3ccco3)nc3c2Cc2ccccc2-3)cc1 | – | 41.3 | 18.7 | – | 5.7 | 7.74 | > 50 | 16.6 | – | – | – | –
8 | Oc1ccccc1-c1cc(-c2ccco2)nc2c1Cc1ccccc1-2 | – | 58.7 | 62.4 | 27.1 | 20 | > 50 | > 50 | > 50 | – | – | > 50 | –
9 | Oc1ccccc1-c1cc(-c2ccccn2)nc2c1Cc1ccccc1-2 | – | 15.2 | 0.5 | – | – | > 50 | > 50 | > 50 | – | – | 29.6 | –
10 | CC[C@@]1(O)C(=O)OCc2c1cc1n(c2=O)Cc2cc3ccccc3nc2-1 [CAMPTOTHECIN] | – | – | – | – | – | 0.11 to 2.09 | 0.31 to 18.9 | 0.4 to 7.32 | 1.06 | 0.83 | 13.7 | –
11 | Oc1ccccc1-c1cc(-c2ccsc2)nc2c1Cc1ccccc1-2 | – | 50.2 | 12.8 | – | 4.9 | > 50 | > 50 | > 50 | – | – | > 50 | –
12 | COc1cccc2c1C(=O)c1c(O)c3c(c(O)c1C2=O)C[C@@](O)(C(=O)CO)C[C@@H]3O[C@H]1C[C@H](N)[C@H](O)[C@H](C)O1 [DOXORUBICIN HYDROCHLORIDE] | – | – | – | – | – | 0.52 to 1 | 1.08 to 1.23 | 0.88 to 1.2 | 2.31 | 4.96 | 1.34 | –
13 | Oc1ccccc1-c1cc(-c2ccncc2)nc2c1Cc1ccccc1-2 | – | 75.2 | 0 | – | 0.9 | 4.7 | 2.18 | 5.78 | – | – | 2.44 | –
14 | c1ccc(-c2cc(-c3ccccn3)nc3c2Cc2ccccc2-3)cc1 | – | 0 | 12.3 | – | – | – | – | – | – | – | – | –
15 | Oc1cccc(-c2cc(-c3ccccn3)nc3c2Cc2ccccc2-3)c1 | – | 3.5 | 2.4 | – | – | > 50 | > 50 | > 50 | – | – | > 50 | –

More lines, main results first:

Row | inhibition (Homo sapiens) [%] | inhibition [6] [%] | inhibition [7] [%] | inhibition [8] [%] | inhibition [11] [%] | Structure (SMILES) | IC50 [1] [µM] | IC50 [2] [µM] | IC50 [3] [µM] | IC50 [4] [µM] | IC50 [5] [µM] | IC50 [9] [µM] | Activity [10]
16 | – | 3.9 | 6.4 | – | – | c1ccc(-c2cc(-c3ccoc3)nc3c2Cc2ccccc2-3)cc1 | 1.09 | 7.05 | 10.8 | – | – | 17.4 | –
17 | – | 14.8 | 0 | – | – | Oc1ccc(-c2cc(-c3ccccn3)nc3c2Cc2ccccc2-3)cc1 | > 50 | > 50 | > 50 | – | – | > 50 | –
18 | – | 18.5 | 1.5 | – | – | Oc1cccc(-c2cc(-c3cccnc3)nc3c2Cc2ccccc2-3)c1 | 2.8 | 1.87 | 5.19 | – | – | 1.17 | –
19 | – | 4 | 0 | – | – | Oc1ccc(-c2cc(-c3cccnc3)nc3c2Cc2ccccc2-3)cc1 | > 50 | > 50 | > 50 | – | – | > 50 | –
20 | – | 49.5 | 1.3 | – | – | Oc1cccc(-c2cc(-c3ccncc3)nc3c2Cc2ccccc2-3)c1 | 4.36 | 1.94 | 2.41 | – | – | 1.05 | –
21 | – | 1.8 | 0.4 | – | – | Oc1ccccc1-c1cc(-c2ccoc2)nc2c1Cc1ccccc1-2 | > 50 | > 50 | > 50 | – | – | > 50 | –
22 | – | 74.8 | 45.5 | 2.5 | 65.9 | Oc1ccc(-c2cc(-c3ccsc3)nc3c2Cc2ccccc2-3)cc1 | 3.35 | 2.45 | 4.9 | – | – | 4.52 | –
23 | – | 77.5 | 28.9 | – | 36.9 | Oc1cccc(-c2cc(-c3ccco3)nc3c2Cc2ccccc2-3)c1 | 3.75 | 1.58 | 6.27 | – | – | 1.07 | –
24 | – | 61.4 | 1.4 | – | 28 | Oc1ccc(-c2cc(-c3ccoc3)nc3c2Cc2ccccc2-3)cc1 | 6.01 | 1.83 | 5.21 | – | – | 2.6 | –
25 | – | 75.5 | 33.1 | 0 | 22 | Oc1cccc(-c2cc(-c3ccsc3)nc3c2Cc2ccccc2-3)c1 | 3.12 | 2.49 | 1.74 | – | – | 1.52 | –
26 | – | 82.2 | 4.5 | – | 29.6 | Oc1cccc(-c2cc(-c3ccoc3)nc3c2Cc2ccccc2-3)c1 | 1.51 | 1.24 | 4.48 | – | – | 2.91 | –
27 | – | 1.14 | 0 | – | – | Oc1ccc(-c2cc(-c3ccncc3)nc3c2Cc2ccccc2-3)cc1 | > 50 | > 50 | > 50 | – | – | > 50 | –
